Consider six molecules from ChEMBL document CHEMBL5357067, “Selective (α)-l-Rhamnosylation and Neuroprotective Activity Exploration of Cardiotonic Steroids” (ACS Med Chem Lett, 2024).

Assay type in all cases: functional, cell-based
Assay [1] has as its system Glial cell. Description: Antiinflammatory activity in C57BL/6J mouse primary glial cells assessed as effect on IKBKE mRNA level at 200 nM incubated for 24 hrs by qPCR analysis. On the technique in general: Real-time PCR tracks product formation cycle by cycle.
In assay [2] the test system is Glial cell. In words: Antiinflammatory activity in C57BL/6J mouse primary glial cells assessed as effect on IL-1 mRNA level at 200 nM incubated for 24 hrs by qPCR analysis.
Assay [3] relates to Glial cell. In words: Antiinflammatory activity in C57BL/6J mouse primary glial cells assessed as decrease in LPS-induced IL-6 mRNA level at 200 nM preincubated for 24 hrs followed by LPS stimulation by qPCR analysis. In outline:
(§1)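 Primary glia from whole brains of 1–2-day-old neonatal C57BL/6J mice (meninges removed, collected in Ca/Mg-free HBSS, oligodendrocytes and neurons separated off). Cells were given 200 nM steroid and stimulated with LPS 250 ng/mL. DMSO served as negative control. Gene expression was measured by qPCR. Data are mean ± SEM, analysed by two-way ANOVA with Newman-Keuls post hoc test.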

Assay [4] concerns Glial cell. In words: Antiinflammatory activity in C57BL/6J mouse primary glial cells assessed as effect on TNF-alpha mRNA level at 200 nM incubated for 24 hrs by qPCR analysis.
Assay [5] relates to Glial cell. Description: Antiinflammatory activity in C57BL/6J mouse primary glial cells assessed as effect on IL-6 mRNA level at 200 nM incubated for 24 hrs by qPCR analysis.
Assay [6] relates to Glial cell. In words: Antiinflammatory activity in C57BL/6J mouse primary glial cells assessed as decrease in LPS-induced TNF-alpha mRNA level at 200 nM preincubated for 24 hrs followed by LPS stimulation by qPCR analysis. In outline: as §1
In assay [7] the test system is Glial cell. Description: Antiinflammatory activity in C57BL/6J mouse primary glial cells assessed as decrease in LPS-induced IKBKE mRNA level at 200 nM preincubated for 24 hrs followed by LPS stimulation by qPCR analysis. Summed up:
as §1

Assay [8] relates to Glial cell. In words: Antiinflammatory activity in C57BL/6J mouse primary glial cells assessed as decrease in LPS-induced IL-1 mRNA level at 200 nM preincubated for 24 hrs followed by LPS stimulation by qPCR analysis. Summed up:
as §1

The source made the active and inactive calls. The rule behind the calls is not given here.

For `C[C@]12C[C@H]3O[C@H]4C[C@H](O)C[C@@]5(O)CC[C@H]([C@H]3[C@@]45CO)[C@@]1(O)CC[C@@H]2C1=CC(=O)OC1`, the result in the assay with Glial cell [1], in the assay with Glial cell [2], in the assay with Glial cell [3], in the assay with Glial cell [4], with Glial cell [5] and in the assay with Glial cell [6] was inactive. Moreover, the result with Glial cell [7] and with Glial cell [8] was inactive.
In the case of `C[C@@H]1O[C@@H](OC[C@@]23[C@@H]4[C@H]5CC[C@]2(O)C[C@@H](O)C[C@@H]3O[C@@H]4C[C@]2(C)[C@@H](C3=CC(=O)OC3)CC[C@]52O)[C@H](O)[C@H](O)[C@H]1O`, the outcome in the assay on Glial cell [1], in the assay on Glial cell [2], with Glial cell [3], with Glial cell [4] and with Glial cell [5] was inactive. In addition, the result in the assay with Glial cell [6] and in the assay with Glial cell [7] was Active.
Turning to `C[C@@H]1O[C@@H](O[C@H]2CC[C@]3(CO)[C@H]4CC[C@]5(C)[C@@H](C6=CC(=O)OC6)CC[C@]5(O)[C@@H]4CC[C@]3(O)C2)[C@H](O)[C@H](O)[C@H]1O`, the result in the assay with Glial cell [1], with Glial cell [2], in the assay on Glial cell [4] and with Glial cell [5] was inactive. Besides, the result with Glial cell [3], in the assay on Glial cell [6], in the assay with Glial cell [7] and in the assay with Glial cell [8] was Active.
As for `C[C@@H]1O[C@@H](O[C@H]2C[C@@H]3O[C@@H]4C[C@]5(C)[C@@H](C6=CC(=O)OC6)CC[C@]5(O)[C@@H]5CC[C@](O)(C2)[C@@]3(CO)[C@H]54)[C@H](O)[C@H](O)[C@H]1O`, the result in the assay on Glial cell [1], in the assay on Glial cell [2], with Glial cell [4] and in the assay with Glial cell [5] was inactive. The result in the assay on Glial cell [3], in the assay on Glial cell [6], with Glial cell [7] and in the assay with Glial cell [8] was Active.
For `C[C@@H]1O[C@@H](O[C@H]2C[C@@H](O)[C@]3(CO)[C@H]4[C@H](O)C[C@]5(C)[C@@H](C6=CC(=O)OC6)CC[C@]5(O)[C@@H]4CC[C@]3(O)C2)[C@H](O)[C@H](O)[C@H]1O`, the outcome in the assay with Glial cell [1], with Glial cell [2], in the assay on Glial cell [4] and in the assay on Glial cell [5] was inactive. In addition, the outcome in the assay on Glial cell [3], in the assay with Glial cell [6], in the assay on Glial cell [7] and in the assay on Glial cell [8] was Active.
Turning to `C[C@H]1O[C@@H](O[C@H]2[C@@H](O)C[C@H](O[C@H]3[C@@H](O)C[C@H](O[C@H]4CC[C@@]5(C)[C@H](CC[C@@H]6[C@@H]5C[C@@H](O)[C@]5(C)[C@@H](C7=CC(=O)OC7)CC[C@]65O)C4)O[C@@H]3C)O[C@@H]2C)C[C@H](O)[C@@H]1O`, the outcome with Glial cell [1], in the assay on Glial cell [2], in the assay with Glial cell [4] and in the assay on Glial cell [5] was inactive.
